Here are results for 1 compound from paper PMC7649717 (Analytical chemistry, 2020).

Common to all, as to test: isothermal titration calorimetry
Conditions in all cases: PBS, 298 K, 30 μM protein; GFP fusion

The target in test [1] is T1, GFP-RBP(L19A); ribose binding protein (RBP) (Escherichia coli, UniProt P02925, L44A/Q260A).
T1 sequence (P02925 26-296 L44A/Q260A): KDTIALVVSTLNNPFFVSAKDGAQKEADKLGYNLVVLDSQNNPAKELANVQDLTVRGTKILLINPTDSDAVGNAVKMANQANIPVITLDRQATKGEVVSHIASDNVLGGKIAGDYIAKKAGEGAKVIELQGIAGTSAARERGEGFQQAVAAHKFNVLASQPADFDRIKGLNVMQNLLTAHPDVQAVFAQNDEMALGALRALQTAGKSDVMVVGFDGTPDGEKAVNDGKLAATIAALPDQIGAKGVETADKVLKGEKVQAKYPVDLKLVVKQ

For test [2], the target named is T2, GFP-RBP(L19A); ribose binding protein (RBP) (Escherichia coli, UniProt P02925, L44A).
T2 sequence (P02925 26-296 L44A): T1 sequence (P02925 26-296 L44A/Q260A) with A235Q
The essentials:
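GFP-RBP(L19A) expressed in E. coli BL21(DE3) and Ni-affinity purified with on-column 8 M urea unfolding and refolding to strip endogenous ribose, then size-exclusion in PBS. ITC at 298 K: cell held 30 μM protein in PBS against a deionized water reference; ribose at 10x protein concentration in PBS. Kd came from nonlinear regression fits of the binding isotherms.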

The target of test [3] is T3, GFP-RBP(L19A); ribose binding protein (RBP) (Escherichia coli, UniProt P02925, L44A/T160A/Q260A).
T3 sequence (P02925 26-296 L44A/T160A/Q260A): T1 sequence (P02925 26-296 L44A/Q260A) with T135A

SMILES strings stand for the structures. Positions count from the first letter of the chain named.

Consider `OC1OC[C@@H](O)[C@@H](O)[C@H]1O` (stereo partly drawn) [ribose], for which the Kd in test [1] came out at 10 µM; in test [2], 0.3 ± 0.1 µM; in test [3] it was 130 µM.
